An excerpt weighted towards active compounds, which were near 4.3% of everything screened.
TAAR1 ag: human TAAR1 agonism | Q96RJ0 | CHO RD-HGA16 TAAR1, Fluo-8 calcium fluorescence; vehicle wells 0%, saturating PEA agonist 100% | activation, % at 3 µM | 0.99% of 360,000 active;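 active = activation above the mean activation of all test compounds in the run plus 3 SD, cut at about 38% in these data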
Target sequence (Q96RJ0 whole entry, looked up): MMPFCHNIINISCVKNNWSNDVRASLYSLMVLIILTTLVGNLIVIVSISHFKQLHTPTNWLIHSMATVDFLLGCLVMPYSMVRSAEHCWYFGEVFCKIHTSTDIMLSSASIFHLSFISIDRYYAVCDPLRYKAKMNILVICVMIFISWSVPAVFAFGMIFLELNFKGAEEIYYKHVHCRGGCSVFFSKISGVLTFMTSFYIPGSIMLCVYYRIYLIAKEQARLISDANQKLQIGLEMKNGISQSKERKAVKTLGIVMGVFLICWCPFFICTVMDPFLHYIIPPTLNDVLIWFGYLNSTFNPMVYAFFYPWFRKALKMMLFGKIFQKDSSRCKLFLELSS
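test system = CHO RD-HGA16 cells carrying human TAAR1 plus Gα16 | schedule = 17-24 h seeding, 75 min 37 °C dye, 30 min RT | compound dosing = 3 µM single concentration | control set = DMSO and PEA EC100 | replicates = n 1 | signal = Fluo-8 fluorescence, 5 s baseline then 140 s kinetic read | measure = percent activation vs PEA EC100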
TAAR1 antagonist: human TAAR1 antagonism | CHO RD-HGA16 TAAR1, Fluo-8 calcium fluorescence, antagonist | inhibition, % at 3 µM | 1.5% of 360,000 active | AID 624466;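 active = inhibition above a per-plate cutoff, the mean inhibition of test compounds on that plate plus 3 SD, cut at about 49% in these data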;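 note: 0% = DMSO plus EC80 beta-PEA response and 100% = DMSO alone without agonist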
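System: CHO RD-HGA16 cells bearing hTAAR1. Reagent: EC80 β-phenethylamine stimulus. Schedule: seeding 17-24 h prior, 75-min 37 °C, 30-min RT dye loading. Signal: Fluo-8 intracellular calcium dye fluorescence, real-time kinetic reads. Read-out: % inhibition from peak post-agonist over basal fluorescence ratio. Benchmarks: vehicle wells and EC80 agonist wells. Replicates: n of 1.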
OX1R antag-1: human HCRTR1 antagonism; O43613; CHO/OX1R cells, Fluo-8 calcium fluorescence, orexin A; inhibition, % at 5 µM; 0.43% of 330,000 active; AID 434989;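 active = inhibition above its plate's threshold, mean inhibition of all tested compounds on the plate plus 3 SD, cut at about 37% in these data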;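 note: 0% = orexin A challenge wells and 100% = SB-334867-A antagonist wells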
CHO parental Ca: signal in parental CHO cells, OX1R antagonist counter-screen; parental CHO-K1, ATP-induced calcium, Fluo-8 fluorescence; inhibition, % at 5.6 µM; 0.63% of 330,000 active; AID 463079;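 active = inhibition above that plate's mean sample inhibition plus 3 SD, cut at about 26% in these data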;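 note: 0% = ATP-challenged DMSO wells and 100% = DMSO wells without ATP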
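test system = CHO parental line | reagent = ATP stimulus | measured by = intracellular calcium via Fluo-8 no-wash fluorescent dye | control set = ATP and no-ATP DMSO wells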
OX1R antag-2: antagonists of human orexin 1 receptor (OX1R). O43613. OX1R-expressing cells, FRET antagonist read-out. inhibition, % at 6.6 µM. 1.8% of 330,000 active. AID 485270; in the data active = inhibition mostly above about 38%, no sharp cut-off; inactive = mostly below about 40%;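 note: 0% = agonist challenge alone and 100% = reference antagonist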
GalR3 antagonist: blocks the human galanin receptor 3; HEK293 GalR3-CNG cAMP membrane potential fluorescence; galR3 body fused to GalR1 C-terminus; O60755; inhibition, % at 3 µM; 0.44% of 360,000 active; AID 651719;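 active = inhibition above the screen-wide average plus 3 SD, cut at about 13% in these data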;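 note: forskolin and galanin both at EC90 stimulate the cells; cAMP rise reported by CNG channel membrane potential dye signal; 0% = forskolin plus galanin with DMSO and 100% = forskolin alone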
Target sequence (O60755 1-299 limits assumed): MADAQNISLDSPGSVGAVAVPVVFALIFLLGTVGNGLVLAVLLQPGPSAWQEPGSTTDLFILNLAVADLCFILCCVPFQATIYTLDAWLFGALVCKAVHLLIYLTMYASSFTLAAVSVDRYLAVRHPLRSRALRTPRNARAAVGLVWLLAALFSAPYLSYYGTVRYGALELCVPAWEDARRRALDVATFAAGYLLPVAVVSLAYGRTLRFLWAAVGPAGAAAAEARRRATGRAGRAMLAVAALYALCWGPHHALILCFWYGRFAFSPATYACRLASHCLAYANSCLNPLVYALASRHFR
GalR3 conf: GalR3 (human) antagonism, confirmation; inhibition, % at 3 µM; 59% of 1,600 active; shares compounds with GalR3 antagonist; HEK293 GalR3 CNG cAMP biosensor, membrane potential fluorescence; galR3 fused to GalR1 carboxy tail; challenged with forskolin and galanin at EC90;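 active = inhibition above the primary screen's cutoff, the mean inhibition of all screened compounds plus 3 SD, cut at about 13% in these data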;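 note: 0% = forskolin plus galanin and 100% = forskolin alone with DMSO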
HEK-CNG parental: acts as nonspecific agonist in parental HEK-CNG cells; shares compounds with GalR3 antagonist; HEK293-CNG parental cells, cAMP membrane potential fluorescence; normalised: DMSO wells 0%, forskolin wells 100%; activation, % at 3 µM; 10% of 1,600 active; AID 652268; in the data active = activation above about 1.3%
The depositor's hits bear a star; x = no result given; ! = not confirmed by another sample.

SMILES | TAAR1 ag | TAAR1 antagonist | OX1R antag-1 | CHO parental Ca | OX1R antag-2 | GalR3 antagonist | GalR3 conf | HEK-CNG parental
Cc1ccc2c(CN3CCN(c4ccc(Cl)c(Cl)c4)CC3)cc(=O)oc2c1 | 5 | -1 | x | x | x | -1 | x | x
COCCN1Cc2cccc(C(=O)Nc3cc(OC)ccc3OC)c2C1=O | 3 | 5 | -17 | -13 | 14 | 45* | 52* | 0
COc1cc(/C=N\NC(=O)c2ccc(-c3ccccc3)cc2)cc(Br)c1O | -2 | 2 | -9 | -15 | 22 | 15* | 41* | 0
O=C(CSc1ncc(C(F)(F)F)cc1Cl)NCC1CCCO1 (configuration not stated) | 1 | -13 | -16 | -13 | 4 | 13* | 2 | 1
COc1ccccc1C(=O)Nc1ccc(C2=NNC(=O)CC2C)cc1 (configuration not stated) | 8 | 21 | -31 | -11 | 21 | 73* | 73* | 0
CC(c1ccc(Cl)cc1)n1c(-c2ccc3ccccc3n2)n[nH]c1=S (configuration not stated) | 0 | 13 | -11 | 18 | 17 | 13* | 7 | 1
CC(C)=C1Cc2ccccc2C1=O | 2 | -24 | -15 | -2 | 4 | 13* | 0 | 0
O=C(Nc1ccn(Cc2ccccc2F)n1)c1ccc(COc2ccc(Br)cc2)cc1 | 8 | 29 | 33 | 11 | 26 | 97* | 106* | 0
CC1CCCC(NC(=O)COC(=O)COc2ccc(Br)cc2)C1C (configuration not stated) | 28 | 36 | -8 | -5 | -5 | -3 | x | x
Cc1ccc(F)cc1C(=O)N1CCCCC1c1cc(C(=O)Nc2ccc(F)c(Cl)c2)no1 (configuration not stated) | 1 | 10 | x | x | x | -8 | x | x
COc1ccccc1CC(=O)Nc1ccc(-c2nnc(-c3ccco3)o2)cc1 | 13 | 46 | -36 | -13 | 57 | -6 | x | x
CC1(C)CC(=O)c2c(Cc3ccccc3)noc2C1 | 0 | -36 | -4 | 0 | 38 | 20* | 4 | 1.3*
O=C(NCc1ccncc1)C(=O)NCC1OCCN1S(=O)(=O)c1ccccc1 (configuration not stated) | 2 | -16 | x | x | x | -7 | x | x
CCOc1ccc(-c2c(C(=O)N/N=C/c3ccc(C)s3)nnn2-c2nonc2N)cc1 | x | x | -1 | -14 | 12 | x | x | x
O=C1C(C=NC2CC2)=C(O)c2ccccc21 | 7 | 6 | -21 | -8 | 29 | 14* | 4 | 0
CCc1c(C)nc2ncnn2c1NCCc1ccc(OC)cc1 | 9 | 12 | 10 | 7 | 27 | 15* | 59* | 0
CCCc1cc(=O)[nH]c(SCC(=O)Nc2sccc2C#N)n1 | -1 | -15 | x | x | x | -2 | x | x
CC(=O)OCC(=O)Nc1ccc(Cl)cc1Cl | 2 | 2 | -16 | -2 | 5 | 19* | 0 | 0
COc1ccccc1-n1c(-c2ccccc2)c[n+]2c1CCc1ccccc1-2 | 4 | 4 | -25 | 6 | 21 | 53* | 68*! | 1.6*
CSc1ncnc2[nH]ccc12 | 0 | -12 | x | x | x | -5 | x | x
CCN(Cc1ccccc1)c1ccc(/C=N/NC(=O)c2cccc(S(=O)(=O)N3CCOCC3)c2)cc1 | 0 | 0 | 9 | 2 | 40 | 24* | 89* | -2
CCOC(=O)COc1cccc2c(=O)n(CC(=O)NCc3ccc(F)cc3)ccc12 | -1 | 0 | -9 | -14 | 7 | 15* | 22* | 1
COc1ccc(CN(C(=O)CSc2nnc(-c3ccc(F)cc3)o2)c2ccc(F)cc2)cc1 | 0 | -34 | -9 | -6 | 23 | -9 | x | x
Cc1[nH]c2ccccc2c1C(=O)CSC(=S)N1CCOCC1 | 3 | -18 | -4 | -7 | 16 | -6 | x | x
Cn1nc(C(=O)Nc2cccc(S(=O)(=O)N3CCCCC3)c2)c2ccccc2c1=O | 6 | 24 | x | x | x | -2 | x | x
SMILES | TAAR1 ag | TAAR1 antagonist | OX1R antag-1 | CHO parental Ca | OX1R antag-2 | GalR3 antagonist | GalR3 conf | HEK-CNG parental
CC1CCC2C(=O)N(c3ccc(Cc4ccncc4)cc3)C(=O)C2C1 (configuration not stated) | 5 | 15 | 3 | 25 | 19 | 91* | 109* | -1
Fc1cccc(-c2nnn3c2nc(Cl)c2ccccc23)c1 | 0 | -22 | x | x | x | 14* | 6 | 3.8*
N#Cc1ccc(OCCCN2CCC(C(O)(C3=CCCC3)c3ccccc3)CC2)cc1 (configuration not stated) | 19 | 3 | x | x | x | -7 | x | x
CCCCNC(=O)C1(C)CCCCN1C(=O)c1ccc2c(c1)CCO2 (configuration not stated) | 2 | 13 | x | x | x | -5 | x | x
COC(=O)c1ccc(NC(=O)C(=O)c2cccn2C)cc1 | 1 | 12 | -28 | -11 | 20 | x | 0 | 0
CN(C(=O)[C@H]1O[C@@H](n2cnc3c(=O)[nH]c(N)nc32)[C@H](O)[C@@H]1O)C1CCCCC1 | 3 | -8 | x | x | x | -6 | x | x
COc1ccccc1Oc1ccc2c(c1)C(=O)N(c1cccc3ncccc13)C2=O | 12 | 46 | x | x | x | 58* | 46* | -1
Cc1cc(C)nc(N2C(=O)CC(C(=O)O)NC2=NCCc2c[nH]c3ccccc23)n1 (configuration not stated) | 17 | 8 | -21 | 3 | 9 | 14* | 1 | 0
CC(=O)c1c(C)[nH]c(C(=O)OCCCCN2C(=O)c3ccccc3C2=O)c1C | 21 | 72* | 63* | 75* | 45* | 20* | 60* | 0
c1ccc(CC2CCN(c3ncnc4sccc34)CC2)cc1 | 6 | 40 | x | x | x | 70* | 88* | 1
Cc1c(-n2c(O)c(C3=c4ccccc4=NC3=O)sc2=S)c(=O)n(-c2ccccc2)n1C | 0 | -7 | -1 | -7 | 39 | -2 | x | x
C/C(=N\OCc1nc2ccccc2c(=O)n1/N=C/c1cc(C)cc([N+](=O)[O-])c1O)c1ccccc1 | 1 | 27 | -18 | -14 | 47* | 67* | 70* | -1
Cc1ccc2c(=O)n3c(nc2c1)C(Cc1ccc(O)cc1)NC(=O)c1cccnc1-3 (configuration not stated) | 2 | -7 | x | x | x | -3 | x | x
Cc1c(Cl)cccc1NC(=S)NC(=O)c1cncc(Br)c1 | 8 | 10 | -43 | -18 | 15 | -5 | x | x
CCOCCc1nnc(NC(=O)CCc2ccccc2)s1 | 3 | -5 | -16 | -1 | 9 | 3 | x | x

Compound activity from PubChem BioAssay.
